Experiments:
HCT-15 = experiment: Cytotoxicity against human HCT15 cells assessed as cell growth at 10^-5 M after 48 hrs by SRB assay; assay type: functional; conditions: HCT-15, 48 h, read-out: Activity
Outline: (§1)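 NCI 60 single-dose screen at 10^-5 M. Cells in RPMI 1640 with 5% FBS and 2 mM L-glutamine, preincubated 24 h at 37 °C/5% CO2. Drug from DMSO stock, then 48 h exposure. TCA fixation, SRB staining, absorbance at 515 nm. Result given as percent growth of treated cells relative to untreated control.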

SNB-75 = experiment: Cytotoxicity against human SNB75 cells assessed as cell growth at 10^-5 M after 48 hrs by SRB assay; assay type: functional; conditions: SNB-75, 48 h, read-out: Activity
Outline: (§2)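 NCI 60-panel single-dose primary screen at 10^-5 M. Cells are grown in RPMI 1640 with 5% FBS and 2 mM L-glutamine and preincubated 24 h at 37 °C. Drug exposure is 48 h. Cells are TCA-fixed, stained with SRB and absorbance is read at 515 nm. Results are reported as percent growth of treated cells versus untreated controls, corrected using time-zero plates.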

RPMI-8226 = experiment: Cytotoxicity against human RPMI8226 cells assessed as cell growth at 10^-5 M after 48 hrs by SRB assay; assay type: functional; conditions: RPMI-8226, 48 h, read-out: Activity; outline: as §2
M14 = experiment: Cytotoxicity against human M14 cells assessed as cell growth at 10^-5 M after 48 hrs by SRB assay; assay type: functional; conditions: M14, 48 h, read-out: Activity; outline: as §1
MOLT-4 = experiment: Cytotoxicity against human MOLT4 cells assessed as cell growth at 10^-5 M after 48 hrs by SRB assay; assay type: functional; conditions: MOLT-4, 48 h, read-out: Activity; outline: as §2
MDA-MB-468 = experiment: Cytotoxicity against human MDA-MB-468 cells assessed as cell growth at 10^-5 M after 48 hrs by SRB assay; assay type: functional; conditions: MDA-MB-468, 48 h, read-out: Activity; outline: as §2
HOP-62 = experiment: Cytotoxicity against human HOP62 cells assessed as cell growth at 10^-5 M after 48 hrs by SRB assay; assay type: functional; conditions: HOP-62, 48 h, read-out: Activity; outline: as §1
SF-295 = experiment: Cytotoxicity against human SF295 cells assessed as cell growth at 10^-5 M after 48 hrs by SRB assay; assay type: functional; conditions: SF-295, 48 h, read-out: Activity; outline: as §2
SK-OV-3 = experiment: Cytotoxicity against human SKOV3 cells assessed as cell growth at 10^-5 M after 48 hrs by SRB assay; assay type: functional; conditions: SK-OV-3, 48 h, read-out: Activity; outline: as §2
HCT-116 = experiment: Cytotoxicity against human HCT116 cells assessed as cell growth at 10^-5 M after 48 hrs by SRB assay; assay type: functional; conditions: HCT-116, 48 h, read-out: Activity; outline: as §1
NCI-H322M = experiment: Cytotoxicity against human NCI-H322M cells assessed as cell growth at 10^-5 M after 48 hrs by SRB assay; assay type: functional; conditions: read-out: Activity; outline: as §2
Malme-3M = experiment: Cytotoxicity against human MALME-3M cells assessed as cell growth at 10^-5 M after 48 hrs by SRB assay; assay type: functional; conditions: read-out: Activity; outline: as §1
SF-268 = experiment: Cytotoxicity against human SF268 cells assessed as cell growth at 10^-5 M after 48 hrs by SRB assay; assay type: functional; conditions: SF-268, 48 h, read-out: Activity; outline: as §2
SW-620 = experiment: Cytotoxicity against human SW620 cells assessed as cell growth at 10^-5 M after 48 hrs by SRB assay; assay type: functional; conditions: SW-620, 48 h, read-out: Activity
Outline: (§3)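 NCI primary single-dose screen at 10^-5 M. Cells grown in RPMI 1640 with 5% FBS and 2 mM L-glutamine, given 24 h before drug addition, then 48 h exposure at 37 °C, 5% CO2. Cells TCA-fixed, stained with SRB, read at 515 nm. Reported as percent growth of treated cells relative to untreated controls.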

PC-3 = experiment: Cytotoxicity against human PC3 cells assessed as cell growth at 10^-5 M after 48 hrs by SRB assay; assay type: functional; conditions: PC-3, 48 h, read-out: Activity; outline: as §2
SK-MEL-5 = experiment: Cytotoxicity against human SK-MEL-5 cells assessed as cell growth at 10^-5 M after 48 hrs by SRB assay; assay type: functional; conditions: SK-MEL-5, 48 h, read-out: Activity; outline: as §2
[1] = Cytotoxicity against human EKVX cells assessed as cell growth at 10^-5 M after 48 hrs by SRB assay; assay type: functional; conditions: read-out: Activity; outline: as §1
UO-31 = experiment: Cytotoxicity against human UO31 cells assessed as cell growth at 10^-5 M after 48 hrs by SRB assay; assay type: functional; conditions: UO-31, 48 h, read-out: Activity; outline: as §3
NCI-H23 = experiment: Cytotoxicity against human NCI-H23 cells assessed as cell growth at 10^-5 M after 48 hrs by SRB assay; assay type: functional; conditions: NCI-H23, 48 h, read-out: Activity; outline: as §2
[2] = target: Epidermal growth factor receptor (Homo sapiens, UniProt P00533); conditions: at 10 µM;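 further: EGFR tyrosine kinase activity on a poly(Glu,Tyr) substrate, read out by Kinase-Glo Plus luminescence after a 40 min reaction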
Chain of Epidermal growth factor receptor (P00533 whole entry): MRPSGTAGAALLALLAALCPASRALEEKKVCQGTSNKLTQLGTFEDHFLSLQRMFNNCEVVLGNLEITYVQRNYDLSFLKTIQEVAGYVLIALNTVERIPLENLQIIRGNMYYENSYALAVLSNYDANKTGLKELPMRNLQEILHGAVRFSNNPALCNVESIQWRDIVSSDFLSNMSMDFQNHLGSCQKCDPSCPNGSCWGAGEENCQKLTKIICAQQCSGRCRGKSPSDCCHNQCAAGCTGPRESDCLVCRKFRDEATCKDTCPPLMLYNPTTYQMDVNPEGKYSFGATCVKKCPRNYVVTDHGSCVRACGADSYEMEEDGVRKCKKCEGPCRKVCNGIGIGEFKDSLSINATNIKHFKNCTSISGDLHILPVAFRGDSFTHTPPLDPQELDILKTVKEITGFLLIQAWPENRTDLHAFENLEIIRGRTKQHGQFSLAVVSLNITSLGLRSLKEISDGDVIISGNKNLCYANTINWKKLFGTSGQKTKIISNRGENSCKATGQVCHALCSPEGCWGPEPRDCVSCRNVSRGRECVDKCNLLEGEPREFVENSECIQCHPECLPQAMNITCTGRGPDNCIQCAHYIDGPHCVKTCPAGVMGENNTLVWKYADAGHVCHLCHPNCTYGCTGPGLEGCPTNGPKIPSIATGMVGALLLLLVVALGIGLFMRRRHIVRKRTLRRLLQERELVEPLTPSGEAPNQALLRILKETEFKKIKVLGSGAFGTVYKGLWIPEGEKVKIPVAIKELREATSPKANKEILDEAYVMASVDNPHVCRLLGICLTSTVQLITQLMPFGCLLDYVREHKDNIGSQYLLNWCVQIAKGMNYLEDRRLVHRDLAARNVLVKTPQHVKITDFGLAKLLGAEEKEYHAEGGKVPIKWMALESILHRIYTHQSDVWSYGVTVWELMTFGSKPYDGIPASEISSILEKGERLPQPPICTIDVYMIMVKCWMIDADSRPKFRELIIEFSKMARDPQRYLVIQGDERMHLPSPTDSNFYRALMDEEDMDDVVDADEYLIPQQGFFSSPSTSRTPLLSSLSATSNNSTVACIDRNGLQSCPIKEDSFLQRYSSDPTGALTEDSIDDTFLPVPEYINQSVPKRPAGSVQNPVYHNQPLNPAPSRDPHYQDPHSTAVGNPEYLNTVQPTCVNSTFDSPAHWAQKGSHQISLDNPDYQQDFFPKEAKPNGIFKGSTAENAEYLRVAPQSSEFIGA

NCI-H226 = experiment: Cytotoxicity against human NCI-H226 cells assessed as cell growth at 10^-5 M after 48 hrs by SRB assay; assay type: functional; conditions: NCI-H226, 48 h, read-out: Activity; outline: as §2
[3] = Cytotoxicity against human NCI-ADR-RES cells assessed as cell growth at 10^-5 M after 48 hrs by SRB assay; assay type: functional; conditions: read-out: Activity; outline: as §2
CCRF-CEM = experiment: Cytotoxicity against human CCRF-CEM cells assessed as cell growth at 10^-5 M after 48 hrs by SRB assay; assay type: functional; conditions: read-out: Activity; outline: as §1
ACHN = experiment: Cytotoxicity against human ACHN cells assessed as cell growth at 10^-5 M after 48 hrs by SRB assay; assay type: functional; conditions: read-out: Activity; outline: as §1
UACC-62 = experiment: Cytotoxicity against human UACC62 cells assessed as cell growth at 10^-5 M after 48 hrs by SRB assay; assay type: functional; conditions: UACC-62, 48 h, read-out: Activity; outline: as §3
OVCAR-3 = experiment: Cytotoxicity against human OVCAR3 cells assessed as cell growth at 10^-5 M after 48 hrs by SRB assay; assay type: functional; conditions: OVCAR-3, 48 h, read-out: Activity; outline: as §2
LOX IMVI = experiment: Cytotoxicity against human LOXIMVI cells assessed as cell growth at 10^-5 M after 48 hrs by SRB assay; assay type: functional; conditions: read-out: Activity; outline: as §1
A549 = experiment: Cytotoxicity against human A549 cells assessed as cell growth at 10^-5 M after 48 hrs by SRB assay; assay type: functional; conditions: A549, 48 h, read-out: Activity; outline: as §1
CAKI-1 = experiment: Cytotoxicity against human Caki1 cells assessed as cell growth at 10^-5 M after 48 hrs by SRB assay; assay type: functional; conditions: CAKI-1, 48 h, read-out: Activity; outline: as §1
SK-MEL-28 = experiment: Cytotoxicity against human SK-MEL-28 cells assessed as cell growth at 10^-5 M after 48 hrs by SRB assay; assay type: functional; conditions: SK-MEL-28, 48 h, read-out: Activity; outline: as §2
T47D = experiment: Cytotoxicity against human T47D cells assessed as cell growth at 10^-5 M after 48 hrs by SRB assay; assay type: functional; conditions: read-out: Activity; outline: as §3
BT-549 = experiment: Cytotoxicity against human BT549 cells assessed as cell growth at 10^-5 M after 48 hrs by SRB assay; assay type: functional; conditions: BT-549, 48 h, read-out: Activity; outline: as §1
A498 = experiment: Cytotoxicity against human A498 cells assessed as cell growth at 10^-5 M after 48 hrs by SRB assay; assay type: functional; conditions: A498, 48 h, read-out: Activity; outline: as §1

Structure (SMILES)	growth at 10 µM (HCT-15)	growth at 10 µM (SNB-75)	growth at 10 µM (RPMI-8226)	growth at 10 µM (M14)	growth at 10 µM (MOLT-4)	growth at 10 µM (MDA-MB-468)	growth at 10 µM (HOP-62)	growth at 10 µM (SF-295)	growth at 10 µM (SK-OV-3)	growth at 10 µM (HCT-116)	growth at 10 µM (NCI-H322M)	growth at 10 µM (Malme-3M)	growth at 10 µM (SF-268)	growth at 10 µM (SW-620)	growth at 10 µM (PC-3)	growth at 10 µM (SK-MEL-5)	growth at 10 µM [1]	growth at 10 µM (UO-31)	growth at 10 µM (NCI-H23)	inhibition [2]	other results
CCOC(=O)/C(C#N)=C\Nc1ccc2ncnc(Nc3ccccc3Cl)c2c1	99%	87.2%	84.3%	119%	86.2%	34.7%	99.1%	102%	107%	113%	47%	156%	106%	116%	98.8%	88.3%	39%	66.7%	103%	94%	growth at 10 µM (NCI-H226): 116%; growth at 10 µM [3]: 99.6%; growth at 10 µM (CCRF-CEM): 93.1%; growth at 10 µM (ACHN): 68.7%; growth at 10 µM (UACC-62): 107%; growth at 10 µM (OVCAR-3): 95.3%; growth at 10 µM (LOX IMVI): 93%; growth at 10 µM (A549): 82.4%; growth at 10 µM (CAKI-1): 45%; growth at 10 µM (SK-MEL-28): 119%; growth at 10 µM (T47D): 77.6%; growth at 10 µM (BT-549): 112%; growth at 10 µM (A498): 63.7%
NC(=O)Nc1ccc2ncnc(Nc3ccc(Cl)cc3)c2c1	93.1%	95%	101%	107%	71.2%	-7.15%	86.2%	90.7%	30.2%	96.4%	18%	117%	79.7%	99.1%	79%	89.2%	22.4%	58%	100%	100%	growth at 10 µM (NCI-H226): 99.8%; growth at 10 µM [3]: 88.7%; growth at 10 µM (CCRF-CEM): 96%; growth at 10 µM (ACHN): 47.4%; growth at 10 µM (UACC-62): 87.9%; growth at 10 µM (OVCAR-3): 74.2%; growth at 10 µM (LOX IMVI): 95.5%; growth at 10 µM (A549): 72.5%; growth at 10 µM (CAKI-1): 40.1%; growth at 10 µM (SK-MEL-28): 106%; growth at 10 µM (T47D): 61.6%; growth at 10 µM (BT-549): 92.4%; growth at 10 µM (A498): 43.4%
NC(=O)Nc1ccc2ncnc(Nc3cccc(O)c3)c2c1	108%	102%	112%	102%	98.8%	67.9%	92.8%	98.1%	87.5%	109%	83.5%	121%	85.4%	99.1%	102%	101%	82.6%	80.1%	100%	100%	growth at 10 µM (NCI-H226): 102%; growth at 10 µM [3]: 96.8%; growth at 10 µM (CCRF-CEM): 108%; growth at 10 µM (ACHN): 103%; growth at 10 µM (UACC-62): 105%; growth at 10 µM (OVCAR-3): 82.8%; growth at 10 µM (LOX IMVI): 101%; growth at 10 µM (A549): 93.5%; growth at 10 µM (CAKI-1): 84.8%; growth at 10 µM (SK-MEL-28): 114%; growth at 10 µM (T47D): 76.6%; growth at 10 µM (BT-549): 108%; growth at 10 µM (A498): 77.4%

— ChEMBL document CHEMBL2346534, “Design, synthesis and in vitro anti-proliferative activity of 4,6-quinazolinediamines as potent EGFR-TK inhibitors” (Eur J Med Chem, 2013)
